# In ChEMBL document CHEMBL1811814, “Synthesis and evaluation of indole, pyrazole, chromone and pyrimidine based conjugates for tumor growth inhibitory activities--development of highly efficacious cytotoxic agents” (Eur J Med Chem, 2010):
# What was measured:
# Format in all cases: functional
# [1] = test system: MOLT-4; test: Growth inhibition of human MOLT4 cells
# [2] = test system: SF-539; test: Growth inhibition of human SF539 cells
# [3] = test system: HOP-62; test: Growth inhibition of human HOP62 cells
# [4] = test system: CCRF-CEM; test: Growth inhibition of human CCRF-CEM cells assessed tumor cell growth at 10^-5 M; parameters: scale not given: the % may be the effect or the level left
# Summary of the method: (§1)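 NCI 60-human-tumor-cell-line panel screen. Each compound was tested at a single concentration of 10^-5 M, and percent growth of tumor cells was recorded for each cell line. Growth inhibition was expressed from these percent-growth values.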
# [5] = test system: SNB-75; test: Growth inhibition of human SNB75 cells
# [6] = test system: MDA-MB-231; test: Growth inhibition of human MDA-MB-231 cells
# [7] = test system: SK-MEL-5; test: Growth inhibition of human SK-MEL-5 cells
# [8] = test system: SK-MEL-5; test: Growth inhibition of human SK-MEL-5 cells assessed tumor cell growth at 10^-5 M; parameters: scale not given: the % may be the effect or the level left; summary of the method: as §1
# [9] = test system: BT-549; test: Growth inhibition of human BT549 cells assessed tumor cell growth at 10^-5 M; parameters: scale not given: the % may be the effect or the level left; summary of the method: as §1
# [10] = test system: DU-145; test: Growth inhibition of human DU145 cells
# [11] = test system: A498; test: Growth inhibition of human A498 cells assessed tumor cell growth at 10^-5 M; parameters: scale not given: the % may be the effect or the level left; summary of the method: as §1
# [12] = test system: EKVX; test: Growth inhibition of human EKVX cells assessed tumor cell growth at 10^-5 M; parameters: scale not given: the % may be the effect or the level left; summary of the method: as §1
# [13] = test system: 786-0; test: Growth inhibition of human 786-0 cells
# [14] = test system: IGROV-1; test: Growth inhibition of human IGROV1 cells
# Summary of the method: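 Follow-up panel testing at five concentrations (10^-4, 10^-5, 10^-6, 10^-7 and 10^-8 M) across the 60 human tumor cell lines. GI50 was obtained for each line from the concentration-response data, with the panel average GI50 also reported.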
# [15] = test system: ACHN; test: Growth inhibition of human ACHN cells assessed tumor cell growth at 10^-5 M; parameters: scale not given: the % may be the effect or the level left; summary of the method: as §1
# [16] = test system: HCT-15; test: Growth inhibition of human HCT15 cells assessed tumor cell growth at 10^-5 M; parameters: scale not given: the % may be the effect or the level left; summary of the method: as §1
# [17] = test system: SF-268; test: Growth inhibition of human SF268 cells
# [18] = test system: OVCAR-5; test: Growth inhibition of human OVCAR5 cells assessed tumor cell growth at 10^-5 M; parameters: scale not given: the % may be the effect or the level left; summary of the method: as §1
# [19] = test system: OVCAR-8; test: Growth inhibition of human OVCAR8 cells
# [20] = test system: CAKI-1; test: Growth inhibition of human Caki1 cells assessed tumor cell growth at 10^-5 M; parameters: scale not given: the % may be the effect or the level left; summary of the method: as §1
# [21] = test system: HT-29; test: Growth inhibition of human HT-29 cells assessed tumor cell growth at 10^-5 M; parameters: scale not given: the % may be the effect or the level left; summary of the method: as §1
# [22] = test system: U-251; test: Growth inhibition of human U251 cells assessed tumor cell growth at 10^-5 M; parameters: scale not given: the % may be the effect or the level left
# Summary of the method: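 Single-dose screen at 10^-5 M across the 60 human tumor cell line panel, run to NCI standards. The value is the percent growth of each cell line in the presence of compound. Compounds active at this dose moved on to five-concentration testing (10^-4 to 10^-8 M).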
# [23] = test system: M14; test: Growth inhibition of human M14 cells
# [24] = test system: NCI-H226; test: Growth inhibition of human NCI-H226 cells assessed tumor cell growth at 10^-5 M; parameters: scale not given: the % may be the effect or the level left; summary of the method: as §1
# [25] = Growth inhibition of human […] cells assessed tumor cell growth at 10^-5 M; parameters: scale not given: the % may be the effect or the level left; summary of the method: as §1
# [26] = test system: RXF 393; test: Growth inhibition of human RXF393 cells assessed tumor cell growth at 10^-5 M; parameters: scale not given: the % may be the effect or the level left; summary of the method: as §1
# [27] = read-out: LC50 (the source's name)
smiles,measurement,setting,value
CC1=NN(c2cccc(Cl)c2)C(=O)/C1=C\c1c(O)ccc2ccccc12,GI50,[1],> 100 µM
same,LC50,[1],> 100 µM
same,GI50,[2],0.01 µM
same,CC50,[2]; [27],> 100 µM
same,GI50,[3],31.6 µM
same,CC50,[3]; [27],> 100 µM
same,Activity,[4],36.33%
same,GI50,[5],0.9 µM
same,CC50,[5]; [27],> 100 µM
same,GI50,[6],36.3 µM
same,CC50,[6]; [27],> 100 µM
same,GI50,[7],> 100 µM
same,CC50,[7]; [27],> 100 µM
same,Activity,[8],-82.5%
same,Activity,[9],90.21%
same,GI50,[10],70.7 µM
same,CC50,[10]; [27],> 100 µM
same,Activity,[11],107.38%
same,Activity,[12],51.27%
same,GI50,[13],21.3 µM
same,CC50,[13]; [27],> 100 µM
same,GI50,[14],26.9 µM
same,CC50,[14]; [27],> 100 µM
same,Activity,[15],-36.07%
same,Activity,[16],49.94%
same,GI50,[17],97.7 µM
same,CC50,[17]; [27],> 100 µM
same,Activity,[18],16.91%
same,GI50,[19],> 100 µM
same,CC50,[19]; [27],> 100 µM
same,Activity,[20],34.96%
same,Activity,[21],13.48%
same,Activity,[22],-10.7%
same,GI50,[23],> 100 µM
same,CC50,[23]; [27],> 100 µM
same,Activity,[24],1.04%
same,Activity,[25],96.44%
same,Activity,[26],-76.85%
